ChEMBL document CHEMBL4477167, “Limonoids and Triterpenoids as 11β-HSD1 Inhibitors from Walsura robusta” (J Nat Prod, 2016)
pIC50: −log10 of the molar value.

Assays:
[1] = target: 11-beta-hydroxysteroid dehydrogenase 1 (Mus musculus, UniProt P50172); assay: Inhibition of mouse microsomal 11beta-HSD1 overexpressed in HEK293 cells using [3H]-cortisone as substrate assessed as formation of [3H]-cortisol using [3H]cortisone by scintillation proximity assay in presence of NADPH; settings: for pIC50: read-out: IC50
[2] = target: T1, 11-beta-hydroxysteroid dehydrogenase 1 (Homo sapiens, UniProt P28845); assay: Inhibition of human microsomal 11beta-HSD1 overexpressed in HEK293 cells using [3H]-cortisone as substrate assessed as formation of [3H]-cortisol at 10 uM using [3H]cortisone by scintillation proximity assay in presence of NADPH
Summary of the method: (§1)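 Human or mouse 11β-HSD1 inhibition measured in vitro by scintillation proximity assay (SPA). Every isolate was first screened at a single concentration of 10 μM. […] Glycyrrhetinic acid served as the positive control. Other assay conditions follow an earlier report.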
Target sequence in this assay (P28845 whole entry, looked up): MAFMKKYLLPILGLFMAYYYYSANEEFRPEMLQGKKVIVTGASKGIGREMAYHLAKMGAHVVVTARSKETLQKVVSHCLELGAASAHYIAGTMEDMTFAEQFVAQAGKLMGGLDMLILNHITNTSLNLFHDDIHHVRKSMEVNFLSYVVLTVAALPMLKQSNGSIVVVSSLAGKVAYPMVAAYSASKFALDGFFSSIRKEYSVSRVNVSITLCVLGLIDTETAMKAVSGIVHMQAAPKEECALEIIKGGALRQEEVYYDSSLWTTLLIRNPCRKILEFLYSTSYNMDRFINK

[3] = target: 11-beta-hydroxysteroid dehydrogenase 1 (Mus musculus) (UniProt P50172); assay: Inhibition of mouse microsomal 11beta-HSD1 overexpressed in HEK293 cells using [3H]-cortisone as substrate assessed as formation of [3H]-cortisol at 10 uM using [3H]cortisone by scintillation proximity assay in presence of NADPH; summary of the method: as §1
[4] = target: T1, 11-beta-hydroxysteroid dehydrogenase 1; assay: Inhibition of human microsomal 11beta-HSD1 overexpressed in HEK293 cells using [3H]-cortisone as substrate assessed as formation of [3H]-cortisol using [3H]cortisone by scintillation proximity assay in presence of NADPH
Target sequence in this assay (P28845 whole entry): as the sequence (P28845 whole entry, looked up) above

11-beta-hydroxysteroid dehydrogenase 1 (Mus musculus), sequence (P50172 whole entry, looked up): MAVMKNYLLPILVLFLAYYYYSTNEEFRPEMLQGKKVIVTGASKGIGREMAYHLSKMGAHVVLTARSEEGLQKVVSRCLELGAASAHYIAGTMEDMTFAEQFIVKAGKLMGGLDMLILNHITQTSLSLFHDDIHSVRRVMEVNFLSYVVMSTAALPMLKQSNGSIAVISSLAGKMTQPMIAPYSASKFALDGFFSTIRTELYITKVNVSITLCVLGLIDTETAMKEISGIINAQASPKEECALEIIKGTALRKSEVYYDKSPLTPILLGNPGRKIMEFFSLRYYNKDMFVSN
11-beta-hydroxysteroid dehydrogenase 1 (Mus musculus, UniProt P50172), sequence (P50172 whole entry): as the sequence (P50172 whole entry, looked up) above

| Structure (SMILES) | pIC50 [1] | inhibition [2] | inhibition [3] | pIC50 [4] | IC50 ([1]; hek293) |
| --- | --- | --- | --- | --- | --- |
| C[C@@H]([C@@H]1O[C@@H]1C(O)C(C)(C)O)[C@@H]1CC[C@]2(C)C3=CC[C@H]4C(C)(C)[C@H](O)CC[C@]4(C)[C@H]3CC[C@@]12C (stereo partly specified) | 5.92 | > 50% | > 50% | 5.72 | – |
| C[C@@H](C[C@@H](O)[C@H](O)C(C)(C)O)[C@@H]1CC[C@]2(C)C3=CC[C@H]4C(C)(C)C(=O)CC[C@]4(C)[C@H]3CC[C@@]12C | 6.06 | < 50% | > 50% | – | – |
| C[C@@H](C[C@@H](O)[C@@H]1OC1(C)C)[C@H]1CC[C@@]2(C)C3=CC[C@H]4C(C)(C)C(=O)CC[C@]4(C)[C@H]3CC[C@]12C | 6.16 | < 50% | > 50% | – | – |
| CC(=O)O[C@H]1C[C@@]2(C)[C@H](c3ccoc3)C[C@H]3O[C@]32[C@]2(C)C(=O)C(O)=C3C(C)(C)C(=O)C=C[C@]3(C)[C@@H]12 | – | > 50% | – | 5.00 | Not Active |
| C[C@@H](C[C@@H](O)[C@@H]1OC1(C)C)[C@H]1CC[C@@]2(C)C3=CC[C@H]4C(C)(C)[C@@H](O)CC[C@]4(C)[C@H]3CC[C@]12C | 5.42 | < 50% | > 50% | – | – |
